Test results reported in PubChem BioAssay.
Records with an inconclusive call do not appear.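 The calls were made as follows, unless noted: active = growth inhibition above 25% in both replicates, a cutoff set 3 SD above the mean; inconclusive = above 25% in only one replicate; inactive = the rest.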

Columns and labels:
[1] = S. cerevisiae growth inhibition in permissive medium (OD615), pilot counter-assay for S. cerevisiae lifespan shortening project, permissive growth control (AID 705); conditions: OD615, 24 h, at 10 µM, active compounds read high
In short: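 Material: engineered DeaD yeast; compound dosing: one dose 10 µM, DMSO 0.25% final; measure: yeast growth inhibition indicated by reduced 24 h OD615; detection: OD615 turbidity read; incubation: cells pre-grown 4 h, then 24 h compound exposure, 30 °C humidified; medium: permissive synthetic complete medium with raffinose and galactose carbon sources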

[2] = S. cerevisiae growth inhibition in restrictive medium, OD615, pilot screen, restrictive growth control, yeast lifespan reduction project (AID 706;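 active = growth inhibition above a set limit, 3 SD over mean compound inhibition, in both replicates, cut at about 43% in these data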;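 also: modified DeaD lifespan yeast strain shifted to restrictive glucose medium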); conditions: OD615, 48 h, at 10 µM, active compounds read high
In short: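 material = engineered S. cerevisiae DeaD strain | medium = glucose-based CSMM-D restrictive medium | times = 4 h pre-incubation, 48 h exposure at 30 °C | technique = OD615 absorbance reading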

[3] = doxorubicin toxicity protection in MRP-1 cells – H69AR cells, CellTiter-Glo, duplicate, MRP-1 activator project, pilot screen (AID 807;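 active = viability increase at or above a cutoff of the median across tested compounds plus 3 SD, cut at about 8.5% in these data, passing the limit was not always enough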;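 also: compound pretreatment 18-22 h then 72 h combined with doxorubicin; 0% = doxorubicin alone and 100% = vehicle without doxorubicin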); conditions: H69AR viability with doxorubicin, CellTiter-Glo luminescence; at 10 µM; active compounds read high
[4] = viability of HCT116 without oncogenic beta-catenin – human colon tumor cells, pilot screen (AID 823;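 active = cell viability at or below a set limit in both duplicate runs, the limit being the all-compound median minus 4 SD, cut at about 23% in these data, passing the limit was not always enough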;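 also: 0% = wells killed by 20 µM Hyamine and 100% = untreated DMSO cell wells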); conditions: HCT116 beta-catenin knockout viability, CellTiter-Glo, 60 h; at 10 µM; active compounds read low
[5] = viability of PTEN-null HCT116 cells – cell-based, HCT116 clonal line, CellTiter-Glo, pilot screen (AID 824;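 active = viability at or below 27.92% in each of two runs, the all-compound median minus 4 SD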;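 also: 0% = 20 µM Hyamine control and 100% = vehicle cell control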); conditions: HCT116 PTEN-deleted viability, 60 h, at 10 µM, active compounds read low
[6] = RAM pathway blockade in budding yeast – dse1pr::URA3 reporter, 5-FOA selection, pilot screen (AID 869;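 active = inhibition over a set limit, the all-compound mean plus 3 SD, in both replicate runs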;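 also: 0% = DMSO wells with no growth and 100% = 10 µM 1-NA-PP1 with full growth; RAM network block rescues cells from 5-FOA so hits raise OD615 growth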); conditions: S. cerevisiae dse1pr::URA3 5-FOA growth, OD615, 2 d; at 10 µM; active compounds read high; strain carries analog-sensitive mutant Cbk1 kinase
[7] = RAM signaling pathway blockade in yeast – S. cerevisiae, Pdr1DBD-CYC8 efflux-inhibited sensitized strain, primary screen (AID 1298;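 active = RAM network inhibition above 8.4% in each of two replicates, 3 SD over the compound average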;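 also: 0% = DMSO untreated cells without growth and 100% = 10 µM 1-NA-PP1 full growth; higher means more yeast growth rescued from 5-FOA killing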); conditions: S. cerevisiae cbk1-as DSE1-URA3 strain, 5-FOA growth OD615, 2 d; at 50 µM; active compounds read high

COc1ccc(C2C3=C(CCCC3=O)Nc3nc(SCc4ccc(C(=O)O)cc4)nn32)cc1OC (stereo not drawn)
inactive: growth inhibition [1] -7.69% | growth inhibition [2] -1.59% | viability increase [3] -0.88% | viability [4] 92.8% | viability [5] 95.3% | inhibition [6] 3.18% | RAM network inhibition [7] 3.48%

Cn1c(Cn2c(=O)sc3ccccc32)nnc1SCC(=O)N1CCCCCC1
inactive: growth inhibition [1] -15% | growth inhibition [2] -23.5% | viability increase [3] -0.71% | viability [4] 102% | viability [5] 95.2% | inhibition [6] 2.58% | RAM network inhibition [7] 1.04%

COc1ccc(Cl)cc1NC(=O)Cn1c(=O)n2nc(C)nc2c2ccccc21
inactive: growth inhibition [1] -7.69% | growth inhibition [2] 3.31% | viability increase [3] -7.15% | viability [4] 90.9% | viability [5] 87.8% | inhibition [6] 0.175% | RAM network inhibition [7] 6.46%

O=c1cc(CSc2nnc(-c3ccccc3)o2)c2ccccc2[nH]1
inactive: growth inhibition [1] -4.87% | growth inhibition [2] -3.43% | viability increase [3] 0.91% | viability [4] 99.2% | viability [5] 102% | inhibition [6] 2.32% | RAM network inhibition [7] 6.08%

CN(Cc1ccccc1)C(=O)CCS(=O)(=O)c1ccc2c(c1)n(C)c(=O)c(=O)n2C
inactive: growth inhibition [1] -4.66% | growth inhibition [2] -4.58% | viability increase [3] 0.66% | viability [4] 95.7% | viability [5] 100% | inhibition [6] 1.23% | RAM network inhibition [7] 4.6%

Cc1cc(C)c2c(CC(=O)O)coc2c1
inactive: growth inhibition [1] -5.72% | growth inhibition [2] 10.2% | viability increase [3] 0.24% | viability [4] 93.9% | viability [5] 105% | inhibition [6] 2.03% | RAM network inhibition [7] 0.98%

CC1CN(c2cc(=O)n(Cc3ccc(F)cc3)c(=O)[nH]2)CC(C)O1 (stereo not drawn)
inactive: growth inhibition [1] 5.64% | growth inhibition [2] -6.42% | viability increase [3] 0.06% | viability [4] 99.4% | viability [5] 105% | inhibition [6] 1.31% | RAM network inhibition [7] -0.24%

CCOc1ccc(N(CC(=O)N2CC=C(c3ccccc3)CC2)S(=O)(=O)c2c(C)noc2C)cc1
inactive: growth inhibition [1] -3.46% | growth inhibition [2] -23.9% | viability increase [3] -3.95% | viability [4] 71.1% | viability [5] 64.9% | inhibition [6] 1.11% | RAM network inhibition [7] 0.32%

COc1cccc(NC(=O)c2nnn(CCc3ccccc3)c2N)c1
inactive: growth inhibition [1] -1.48% | growth inhibition [2] 0.3% | viability increase [3] -6.11% | viability [4] 65.9% | viability [5] 50.7% | inhibition [6] 2.52% | RAM network inhibition [7] 0.72%

CCN1CCN(CC(=O)Nc2ccc(C)cc2C)C(=O)C1=O
inactive: growth inhibition [1] 2.74% | growth inhibition [2] -6.08% | viability increase [3] -0.23% | viability [4] 98% | viability [5] 97% | inhibition [6] 1.74% | RAM network inhibition [7] -0.71%

CCCc1cc(C(=O)NCc2ccc(OC)cc2)no1
inactive: growth inhibition [1] -7.46% | growth inhibition [2] 18.4% | viability increase [3] -0.95% | viability [4] 107% | viability [5] 99.3% | inhibition [6] 1.78% | RAM network inhibition [7] -0.68%

COC(=O)C1CCN(C(c2cc(OC)c(OC)c(OC)c2)c2sc3nc(C)nn3c2O)CC1 (stereo not drawn)
inactive: growth inhibition [1] -10.8% | growth inhibition [2] -17.2% | viability increase [3] -1.81% | viability [4] 102% | viability [5] 93% | inhibition [6] 2.08% | RAM network inhibition [7] 3.91%

CCOC(=O)c1cnc2c(C)cccc2c1NCc1ccco1
inactive: growth inhibition [1] -10.5% | growth inhibition [2] -9.38% | viability increase [3] -4.61% | viability [4] 82.5% | viability [5] 79% | inhibition [6] 1.28% | RAM network inhibition [7] -0.77%

CCc1ccc(Cn2nnc(C(=O)Nc3cccc(C)c3)c2N)cc1
inactive: growth inhibition [1] -7.21% | growth inhibition [2] -2.92% | viability increase [3] -0.67% | viability [4] 102% | viability [5] 95.9% | inhibition [6] 3.39% | RAM network inhibition [7] 8.18%

CCOC(=O)c1nc2nc(C)cc(=O)n2[nH]1
inactive: growth inhibition [1] -14.5% | growth inhibition [2] -7.54% | viability increase [3] 0.46% | viability [4] 105% | viability [5] 97.7% | inhibition [6] 0.96% | RAM network inhibition [7] 4.54%

CCN(CC)C(=O)Nc1cnc2ccccc2c1
inactive: growth inhibition [1] -17.2% | growth inhibition [2] -8.12% | viability increase [3] -2.72% | viability [4] 93.5% | viability [5] 96.4% | inhibition [6] 0.115% | RAM network inhibition [7] 5.38%

CN(CCO)c1ncnc2nc[nH]c12
inactive: growth inhibition [1] -10.4% | growth inhibition [2] -7.77% | viability increase [3] 0.3% | viability [4] 104% | viability [5] 93.2% | inhibition [6] 1.36% | RAM network inhibition [7] 1.71%

CCCCOC(=O)CSc1nnc(N)s1
inactive: growth inhibition [1] -4.92% | growth inhibition [2] -1.45% | viability increase [3] -0.86% | viability [4] 105% | viability [5] 96.5% | inhibition [6] 0.205% | RAM network inhibition [7] 6.89%

Nc1nc(Nc2cccc(F)c2)nc2ccccc12
inactive: growth inhibition [1] -11.6% | growth inhibition [2] -30.8% | viability increase [3] -5.76% | viability [4] 70.3% | viability [5] 67.6% | inhibition [6] 1.88% | RAM network inhibition [7] 4.92%

COc1cccc(-c2nc(CS(=O)(=O)CC(=O)NCCC(C)C)c(C)o2)c1
inactive: growth inhibition [1] 3.72% | growth inhibition [2] 7.53% | viability increase [3] 0.8% | viability [4] 94% | viability [5] 89.1% | inhibition [6] 0.36% | RAM network inhibition [7] 1.13%

CC1CCCCN1CCNC(=O)c1cc2c(-c3ccccc3F)nn(C)c2s1 (stereo not drawn)
inactive: growth inhibition [1] -3.09% | growth inhibition [2] 0.025% | viability increase [3] -6.73% | viability [4] 48% | viability [5] 59.6% | inhibition [6] 0.095% | RAM network inhibition [7] 5.89%

O=C(CC1Oc2ccccc2NC1=O)NCCCN1CCN(Cc2ccccc2)CC1 (stereo not drawn)
inactive: growth inhibition [1] 2.54% | growth inhibition [2] -3.21% | viability increase [3] -3.71% | viability [4] 94.3% | viability [5] 93.3% | inhibition [6] 1.56% | RAM network inhibition [7] 5.35%

CC(C)Sc1nc2c(c(=O)n1C)SC(C)C2 (stereo not drawn)
inactive: growth inhibition [1] -7.53% | growth inhibition [2] 2.86% | viability increase [3] -1.28% | viability [4] 106% | viability [5] 99.5% | inhibition [6] 1.61% | RAM network inhibition [7] 5.77%

COC(=O)c1ccc(NC(=O)CSc2nnc(COc3ccc4c(c3)CCCC4)o2)cc1
inactive: growth inhibition [1] -2.11% | growth inhibition [2] -2.11% | viability increase [3] -3.92% | viability [4] 97.8% | viability [5] 96.7% | inhibition [6] 3.43% | RAM network inhibition [7] 4.19%
